Screening results (PubChem)
Most compounds without a hit are left out; they make up all but 4.4% or so of the library.
HSF1 inh: HSF1 inhibitors in luciferase reporter cells, primary screen, cell-based, NIH3T3, luminescence; NIH3T3-HGL HSE-luciferase, MG132-induced, luminescence 8 h; active compounds read low; activity change, negative = inhibition, % at 7.5 µM (by protocol); hit rate 0.77% among 300,000; AID 2098, 2009;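 active means more than half of replicate wells show activity change below -50%, luminescence cut by over half; inconclusive means some wells, but at most half, below -50%; inactive means no replicate well below -50%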;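 further: luciferase reports HSF-1 transcriptional activity via heat shock element; 0% = median of DMSO wells and -100% = zero luminescence signal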
Calb FLC: C. albicans growth inhibition with fluconazole, primary screen, CaCi-2 strain, Alamar Blue fluorescence. C. albicans CaCi-2 + fluconazole, 48 h. hit rate 0.57% among 300,000. growth inhibition, % (no concentration beside the values);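 active means growth inhibition above about 58% in most replicates, limit read from the data, passing the limit was not always enough; inconclusive means exactly half the replicates above a set limit; inactive means most replicates below a set limit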;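 further: all wells also contain fluconazole at 8 µg/ml as a sub-toxic cotreatment; 0% = median of DMSO wells and 100% = median of geldanamycin control wells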
HSF1 activator: HSF-1 activators, primary screen, NIH3T3-HGL cells, MG132 stress, luminescence, single point; hit rate 1.7% among 300,000; NIH3T3-HGL HSF-1 luciferase reporter, 8 h; 100% = twice DMSO control signal; activation, % at 9 µM;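 active means mean replicate activation of at least 50% with a set share of replicates each reaching 50%; inconclusive means only one of those two conditions met; inactive means mean below 50% and too few replicates reaching it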;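 further: 0% = median of the neutral control wells and 100% = twice that signal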
T cruzi inh: inhibitors of intracellular T. cruzi growth, primary screen, luminescence, NIH3T3 host cells. T. cruzi beta-gal in NIH3T3, 90 h. inhibition, % (test concentration not listed). hit rate 1.4% among 300,000;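 active means mean inhibition across valid replicates above about 55%, limit read from the data; inconclusive means mean below that limit but half or more replicates reach it; inactive means mean below it, under half of replicates reach it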;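 further: signal also drops with host cell toxicity which is not excluded here; 0% = plate median of DMSO wells and 100% = zero luminescence signal; higher percent means less beta-gal luminescence so fewer parasites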
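Assay system: NIH/3T3 host cells with β-galactosidase reporter T. cruzi; input: 5,000 host fibroblasts per well; compound: single 50 nL compound addition per well in DMSO; timing: ≥90 h infection period, 3 h prior cell attachment; measured by: GalScreen β-gal luminescence, detergent lysis, 60 min; evaluation: percent inhibition of parasite-derived β-gal signal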
HIF activator: HIF pathway transcriptional activators, primary screen, cell-based, U2OS HRE-luciferase, luminescence; U2OS HRE-luciferase reporter; normalized: DMSO 0%, desferrioxamine 100%; activation, % at 7.5 µM (by protocol); hit rate 0.32% among 300,000; AID 1910, 2009;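 active means mean activation of at least 10% of the iron chelator positive control signal, with at least half of replicates also reaching 10%; inconclusive means mean and replicate majority disagree about reaching 10%; inactive means mean and most replicates under 10%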
Numbers without * were called inactive; ? = inconclusive; . = no result shown.

SMILES	HSF1 inh	Calb FLC	HSF1 activator	T cruzi inh	HIF activator
COc1ccc(OCC(=O)N2CCN(c3cccc(C(F)(F)F)c3)CC2)cc1	-87*	-4	-89	2	-1
Cn1ncc([N+](=O)[O-])c1C(=O)Nc1ccccc1Cl	-73*	-1	-77	-18	0
COc1ccc(S(=O)(=O)Nc2ccc(Oc3ccsc3C(=O)O)cc2)cc1	-2	2	-9	-7	-1
Cc1ccc(C[n+]2cc(-c3ccc(Cl)cc3)n3c2CCC3)cc1	.	-28	.	.	.
Cc1cccc(C)c1NC(=O)CSc1nnc(Cn2nnc(-c3ccccc3)n2)n1-c1ccccc1	66	-5	74*	19	0
C=CCNC(=O)c1c(C(F)(F)F)nn(C)c1Cl	-54*	4	-64	-12	0
Cc1c(Cl)c(C(=O)NNC(=S)Nc2ccccc2)nn1C	16	-4	16	-6	0
O=C(Nc1nc(-c2ccccc2)cs1)C1CCCCN1S(=O)(=O)c1ccccc1 (stereo not given)	.	-7	.	6	0
Cc1ccc(C(=O)N2CCN(S(=O)(=O)c3ccccc3)CC2)s1	-3	-4	-8	7	2
O=C(CCN1CCN(c2ccccc2)CC1)N/N=C/c1ccccc1O	-1	37	12	7	17*
Cc1c(C(=O)Nc2ccc(Cl)cc2)c2ccccn2c1CCc1ccncc1	37	?	66*	63*	0
CC(=O)N1CCC(C(=O)N2CCN(S(=O)(=O)c3ccc(Cl)s3)CC2)CC1	-14	-3	-18	2	0
CCN1CCCc2cc(CN(CCN3CCOCC3)C(=S)Nc3cccc(C)c3)ccc21	-4	0	-3	61*	0
COc1cccc(CN(CC2CCCO2)C(=O)c2cc3ccccc3oc2=O)c1 (stereo not given)	-2	-2	3	4	2
CC(NC(=O)NC(=O)c1cccc(Cl)c1)c1ccccc1 (stereo not given)	-2	0	-3	-3	0
Cc1cc(C)n2c(Br)c(CSc3nc4ccccc4s3)nc2n1	3	-6	-13	7	1
O=C(CCCn1cnc([N+](=O)[O-])n1)Nc1ccc(Cl)c(Cl)c1	2	19	-3	82*	.
Cc1ccc(CNC(=O)C2CCC(=O)N(Cc3ccc(Cl)cc3)C2)cc1F (stereo not given)	16	19	56*	-11	0
CSc1nn2c(C(F)(F)F)cc(C(F)(F)F)nc2c1C(=O)O	-5	112*	40	-7	-1
CC1CCCCN1C(=O)C(=O)c1cn(CC(=O)N2CCCC2)c2ccccc12 (stereo not given)	-3	-5	-3	-8	0
Cc1cccc(CS(=O)(=O)Cc2ccc(C(=O)NCc3cccs3)o2)c1	-71*	13	-79	-17	1
Cc1nnc(NC(=O)C2CC(=O)N(c3ccccc3)C2)s1 (stereo not given)	-1	-2	7	-14	0
Cc1ccc(OCc2nnc(SCC(=O)Nc3cccc4ccccc34)n2-c2ccccc2)cc1	26	-7	73*	16	0
CCOC(=O)CSc1n[nH]c(NC(=O)CC)n1	-9	-10	1	-10	0
Cc1cc(C)c2[nH]c(=O)c(CN(CC3CCCO3)C(=S)NCc3ccco3)cc2c1 (stereo not given)	36	-25	62*	3	1
SMILES	HSF1 inh	Calb FLC	HSF1 activator	T cruzi inh	HIF activator
O=C(CC1CC2CCC1C2)Nc1nc(-c2ccccn2)cs1 (stereo not given)	9	87*	13	62*	4
O=C(NCCCN1CCOCC1)c1ccc(Cl)c([N+](=O)[O-])c1	-3	3	-2	0	0
Cc1cc(C)c(C#N)c(SCc2nnc(-c3ccccc3[N+](=O)[O-])o2)n1	20	52	36	69*	2
Cc1ccc(SCC(=O)N/N=C/c2ccco2)cc1	16	5	59*	-12	0
C#CC[N+](C)(C)CCCCCCCCCCCC	-5	79*	5	50	-24
N#CC1=C(N)Oc2n[nH]c(-c3ccc(F)cc3)c2C1c1ccncc1 (stereo not given)	32	2	67*	-4	-1
COC(=O)c1sc(-c2ccc(C(C)(C)C)cc2)cc1NC(=O)CCC(=O)O	0	-6	7	-13	1
Cc1noc(C)c1COC(=O)c1cccc(N(C)C)c1	-6	21	-5	3	-1
COc1ccc(-c2nc3cc([N+](=O)[O-])ccc3o2)cc1	37	10	59*	-6	0
CC(C)(C)c1cc(CCC(=O)NNC(=O)c2ccco2)cc(C(C)(C)C)c1O	-9	1	5	9	0
COc1ccc(CC(=O)NNC2=Nc3cccc4cccc2c34)cc1OC	-6	-1	-7	8	0
Cc1cc(=O)oc2cc(NC(=O)c3ccccc3C(=O)O)ccc12	19	28	46	-3	-10
O=[N+]([O-])c1cc([N+](=O)[O-])c(Oc2c(F)cccc2F)cc1NN1CCCCC1	30	9	62*	-25	0
O=C(N/N=C/c1cc(Br)cc(Br)c1O)c1cccc(N2CCCC2=O)c1	-9	?	-8	61*	9.6*
NS(=O)(=O)c1ccc(N=Nc2c(O)ccc3ccccc23)cc1	0	33	-5	4	2
CCOc1ccc(C(=O)c2cc([N+](=O)[O-])ccc2Cl)cc1	2	6	-14	5	0
CCOc1ccc(CNc2ccc3c(c2)ncn3C)cc1	18	3	38	-4	3
CCC(=O)N/C(N)=N/c1nc2ccccc2o1	2	4	5	-2	0
Cc1ccc(-n2cc(CN3CCN(c4ccccn4)CC3)c(-c3ccc(F)cc3)n2)cc1	-4	0	-10	43	0
Cc1cccc2sc(NNC(=O)c3ccc(S(=O)(=O)N4CCc5ccccc5C4)cc3)nc12	-14	-1	-23	60*	14*
O=C(CNC(=O)COc1ccccc1)NCc1cccnc1	-4	0	15	-4	0
N#CC(Cc1ccc(OC(F)F)cc1)c1nc2ccccc2[nH]1 (stereo not given)	21	5	59*	-5	4
CN1CCN(c2ccc(CNS(=O)(=O)c3ccc(Cl)cc3)cc2)CC1	-6	-14	0	35	0
